Results on 9 compounds are retold here after ChEMBL document CHEMBL1139668, “Structure-activity relationship studies on niphimycin, a guanidylpolyol macrolide antibiotic. Part 1: The role of the N-methyl-N''-alkylguanidinium moiety” (2006).

≈ marks a conversion by molar mass, not a printed value. Calls of active or inactive are those of the source.

As usually defined, the MIC is the smallest concentration in the dilution series that meets the test's criterion for growth inhibition. A lower MIC goes with a more susceptible organism.

One test relates to Penicillium chrysogenum. As to the kind of experiment: Antifungal activity against Penicillium chrysogenum IFO 4626. In kind it is functional.
A further test concerns Mucor mucedo. As to the kind of experiment: Antifungal activity against Mucor mucedo IFO 7684. In kind it is functional.
In test [1] the test system is Schizosaccharomyces pombe. As to the kind of experiment: Antimicrobial activity against Schizosaccharomyces pombe L972 h-. In kind it is functional.
Test [2] has as its system Saccharomyces cerevisiae. As to the kind of experiment: Antimicrobial activity against Saccharomyces cerevisiae IFO 0203. In kind it is functional.
In a further test the test system is Rhizopus arrhizus. Briefly: Antifungal activity against Rhizopus oryzae IFO 4766. Format: functional.
Test [3] has as its system Schizosaccharomyces pombe. Briefly: Antimicrobial activity against Schizosaccharomyces pombe SA21 h+. In kind it is functional.
The subject of the next test is Aspergillus niger. As to the kind of experiment: Antifungal activity against Aspergillus niger ATCC 6275. Format: functional.
Test [4] relates to Saccharomyces cerevisiae. Briefly: Antimicrobial activity against Saccharomyces cerevisiae X2180 1A. Format: functional.
The next test relates to Rhodotorula mucilaginosa. As to the kind of experiment: Antimicrobial activity against Rhodotorula mucilaginosa IFO 0001. In kind it is functional.
The next test concerns Micrococcus luteus. As to the kind of experiment: Antibacterial activity against Micrococcus luteus IFO 3333. In kind it is functional. In a few lines:
(§1)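 MIC by serial twofold broth dilution; bacteria grown in 3% nutrient broth at 37 °C, read after 24 h of cultivation.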

The test system of another test is Candida albicans. As to the kind of experiment: Antimicrobial activity against Candida albicans IFO 1061. Format: functional.
Another test has as its system Bacillus subtilis. Briefly: Antibacterial activity against Bacillus subtilis IFO 3007. In kind it is functional. In a few lines: as §1
For test [5], the system named is Schizosaccharomyces pombe. As to the kind of experiment: Antimicrobial activity against Schizosaccharomyces pombe IFO 0342. Format: functional.
Another test concerns Escherichia coli. Briefly: Antibacterial activity against Escherichia coli IFO 2545. Format: functional. In a few lines:
as §1

In test [6] the test system is Saccharomyces cerevisiae. As to the kind of experiment: ROS production in Saccharomyces cerevisiae cells at 10 uM. In kind it is functional, organism-based. A digest of the protocol: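 Yeast cells (10^7 cells/ml) preloaded with 40 µM DCFH-DA in YPD at 30 °C for 60 min, then exposed to compound in YPD at 30 °C for 60 min. Cells washed and resuspended in PBS. Fluorescence read at ex 480/em 530 nm and given in arbitrary units.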

For test [7], the system named is Saccharomyces cerevisiae. Briefly: ROS production in Saccharomyces cerevisiae cells at lethal concentration. Format: functional, organism-based. A digest of the protocol: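 S. cerevisiae cells (10^7 cells/ml) preloaded with 40 µM DCFH-DA in YPD medium, 30 °C, 60 min. Then exposed to compound in YPD at 30 °C for 60 min, washed and resuspended in phosphate-buffered saline. Fluorescence of 10^7 cells read at excitation 480 nm, emission 530 nm. Intensity reported directly as arbitrary units.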

`CNC(=N)NCCCCCCCCCCCC(=O)OC`: the minimal inhibitory concentration (MIC) with Penicillium chrysogenum is 200 µM (≈ 57.1 µg/mL); against Mucor mucedo, above 400 µM; in test [1], 400 µM (≈ 114 µg/mL); in the test on Saccharomyces cerevisiae [2] it was above 400 µM; against Rhizopus arrhizus, above 400 µM; in [3], 400 µM (≈ 114 µg/mL). Moreover, the MIC with Aspergillus niger was 200 µM (≈ 57.1 µg/mL); in the test on Saccharomyces cerevisiae [4] it was above 400 µM; against Rhodotorula mucilaginosa, 200 µM (≈ 57.1 µg/mL); against Micrococcus luteus it was above 400 µM; in the test on Candida albicans, above 400 µM; against Bacillus subtilis it was 400 µM (≈ 114 µg/mL). Besides, the minimal inhibitory concentration (MIC) (in test [5]; with Escherichia coli) was 400 µM (≈ 114 µg/mL) in each case.

`CCCCCCCCCCCC/N=C(\N)NC`: the minimum inhibitory concentration (MIC) was found to be 25 µM (≈ 6.04 µg/mL) against Penicillium chrysogenum; 50 µM (≈ 12.1 µg/mL) with Mucor mucedo; 50 µM (≈ 12.1 µg/mL) in [1]; 100 µM (≈ 24.1 µg/mL) against Saccharomyces cerevisiae [2]; 200 µM (≈ 48.3 µg/mL) against Rhizopus arrhizus; 50 µM (≈ 12.1 µg/mL) in test [3]. Besides, the MIC is 50 µM (≈ 12.1 µg/mL) with Aspergillus niger; 100 µM (≈ 24.1 µg/mL) against Saccharomyces cerevisiae [4]; 50 µM (≈ 12.1 µg/mL) against Rhodotorula mucilaginosa; above 400 µM with Micrococcus luteus; 400 µM (≈ 96.6 µg/mL) in the test with Candida albicans; 25 µM (≈ 6.04 µg/mL) against Bacillus subtilis. Besides, the MIC (in test [5]; with Escherichia coli) was 50 µM (≈ 12.1 µg/mL) each time.

Take `C/N=C(/N)NCCCCCCCCCCCC(=O)O`: the MIC with Penicillium chrysogenum is 400 µM (≈ 109 µg/mL); against Mucor mucedo it was 400 µM (≈ 109 µg/mL); in test [1], 200 µM (≈ 54.3 µg/mL); in the test on Saccharomyces cerevisiae [2], above 400 µM; in the test with Rhizopus arrhizus, above 400 µM; in test [3], 200 µM (≈ 54.3 µg/mL). Moreover, the MIC was above 400 µM in the test with Aspergillus niger; 400 µM (≈ 109 µg/mL) in the test with Saccharomyces cerevisiae [4]; 200 µM (≈ 54.3 µg/mL) in the test on Rhodotorula mucilaginosa; 400 µM (≈ 109 µg/mL) in the test with Micrococcus luteus; 400 µM (≈ 109 µg/mL) against Candida albicans; 100 µM (≈ 27.1 µg/mL) against Bacillus subtilis. In addition, the minimum inhibitory concentration (MIC) was determined as 200 µM (≈ 54.3 µg/mL) in test [5] and 400 µM (≈ 109 µg/mL) in the test with Escherichia coli.

`CCCCCCCC/N=C(\N)NC`: the MIC against Penicillium chrysogenum is 100 µM (≈ 18.5 µg/mL); with Mucor mucedo it was above 400 µM; in test [1], 200 µM (≈ 37.1 µg/mL); in the test with Saccharomyces cerevisiae [2] it was above 400 µM; against Rhizopus arrhizus, above 400 µM; in [3], 400 µM (≈ 74.1 µg/mL). The MIC in the test with Aspergillus niger, in the test with Saccharomyces cerevisiae [4], in the test on Rhodotorula mucilaginosa, with Micrococcus luteus, against Candida albicans and in the test with Bacillus subtilis was above 400 µM in each case. In addition, the minimum inhibitory concentration (MIC) (in test [5]; against Escherichia coli) was 400 µM (≈ 74.1 µg/mL) throughout.

For `C[C@@H]1[C@H](O)[C@@H](C)/C=C/C=C/C=C/C=C/C=C/C=C/C=C/[C@H](O[C@@H]2O[C@H](C)[C@@H](O)[C@H](N)[C@@H]2O)C[C@@H]2O[C@](O)(C[C@@H](O)C[C@@H](O)[C@H](O)CC[C@@H](O)C[C@@H](O)CC(=O)O[C@H]1C)C[C@H](O)[C@H]2C(=O)O`, the result with Saccharomyces cerevisiae [6] was inactive.

Regarding `C/N=C(/N)NCCCCCCCCCCCCO`, the MIC (in the test with Penicillium chrysogenum; against Mucor mucedo; in [1]; in the test on Saccharomyces cerevisiae [2]; in the test on Rhizopus arrhizus; in [3]) was above 400 µM throughout. Besides, the MIC against Aspergillus niger, against Saccharomyces cerevisiae [4], in the test on Rhodotorula mucilaginosa, in the test on Micrococcus luteus, with Candida albicans and against Bacillus subtilis was above 400 µM throughout. Further, the minimal inhibitory concentration (MIC) (in test [5]; in the test with Escherichia coli) was above 400 µM each time.

As to `CCCCCCCCCCCCCCCC/N=C(\N)NC`, the MIC with Penicillium chrysogenum is 6.25 µM (≈ 1.86 µg/mL); against Mucor mucedo, 12.5 µM (≈ 3.72 µg/mL); in test [1] it was 12.5 µM (≈ 3.72 µg/mL); against Saccharomyces cerevisiae [2], 50 µM (≈ 14.9 µg/mL); with Rhizopus arrhizus, 50 µM (≈ 14.9 µg/mL); in test [3], 12.5 µM (≈ 3.72 µg/mL). For the same compound, the MIC is 25 µM (≈ 7.44 µg/mL) against Aspergillus niger; 100 µM (≈ 29.8 µg/mL) against Saccharomyces cerevisiae [4]; 12.5 µM (≈ 3.72 µg/mL) against Rhodotorula mucilaginosa; above 400 µM with Micrococcus luteus; 200 µM (≈ 59.5 µg/mL) in the test on Candida albicans; 12.5 µM (≈ 3.72 µg/mL) in the test on Bacillus subtilis. Also, the figures for the MIC (in test [5]; in the test on Escherichia coli) were 25 µM (≈ 7.44 µg/mL) and 50 µM (≈ 14.9 µg/mL), respectively. The outcome in the test with Saccharomyces cerevisiae [7] was Active.

Consider `C/N=C(/N)NCCC/C=C/CCC[C@H](C)C[C@H](C)[C@H]1OC(=O)C(C)C(O)/C=C/C(C)C(O)CC(O)C(C)C(O)CCC(C)C(O)CC2(O)OC(CC(OC(=O)CC(=O)O)CC(O)CC(O)C(C)C(O)/C=C/C=C/C1C)CC(O)C2O` (stereo not given in full) [NIPHIMYCIN], for which the MIC in the test with Penicillium chrysogenum came out at 1 µM (≈ 1.14 µg/mL); in the test on Mucor mucedo it was 10 µM (≈ 11.4 µg/mL); in [1], 2 µM (≈ 2.28 µg/mL); against Rhizopus arrhizus it was 1 µM (≈ 1.14 µg/mL); against Aspergillus niger, 2 µM (≈ 2.28 µg/mL); against Saccharomyces cerevisiae [4] it was 5 µM (≈ 5.71 µg/mL). The minimum inhibitory concentration (MIC) came out at 2 µM (≈ 2.28 µg/mL) against Rhodotorula mucilaginosa, 2 µM (≈ 2.28 µg/mL) with Candida albicans and 5 µM (≈ 5.71 µg/mL) in the test on Bacillus subtilis. Also, the outcome with Saccharomyces cerevisiae [7] was Active.

As for `CCCC/N=C(\N)NC`, the minimum inhibitory concentration (MIC) is 100 µM (≈ 12.9 µg/mL) in the test on Penicillium chrysogenum; above 400 µM against Mucor mucedo; above 400 µM in test [1]; above 400 µM against Saccharomyces cerevisiae [2]; above 400 µM in the test with Rhizopus arrhizus; above 400 µM in test [3]. Moreover, the MIC against Aspergillus niger, in the test on Saccharomyces cerevisiae [4], against Rhodotorula mucilaginosa, against Micrococcus luteus, with Candida albicans and with Bacillus subtilis was above 400 µM each time. The minimal inhibitory concentration (MIC) in test [5] was above 400 µM; against Escherichia coli, 400 µM (≈ 51.7 µg/mL).
